Screening data as filed in PubChem BioAssay.
Compounds with a hit are over-represented: about 2% of the library has one in this group of screens.
dFosB act: enhances mouse delta FosB homodimer DNA binding. activation, % at 25 µM. purified delta FosB, TAMRA-CDK5 oligo fluorescence polarization; percent of positive-control signal above neutral wells. 340,000 compounds, 0.99% hits. P13346;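 active = mean activation above about 17%, with every replicate also reaching it, limit read from the data, passing the limit was not always enough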
SR-BI DiI-HDL act: SR-BI HDL lipid transfer activation; 320,000 compounds, 0.096% hits; CHO ldlA[mSR-BI] cells, DiI-HDL uptake fluorescence, 3 h; 100 = double the neutral-control signal; AID 504775; activation, % at 12.5 µM;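 active = mean replicate activation of at least 60% and every replicate at or above 60%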
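Material – SR-BI-overexpressing, LDLR-lacking CHO cells · Medium – BSA-supplemented, HEPES-buffered Ham's F12, pH 7.4 · Doses – single concentration · Times – compound with DiI-HDL co-incubation, 3 h at 37 °C · Measured by – bottom-read fluorescence, 550/595 nm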
SR-BI DiI inh: blocks mouse SR-BI lipid uptake from DiI-HDL; ldlA[mSR-BI] CHO cells, DiI-HDL uptake fluorescence, 3 h; Q61009; inhibition, % at 12.5 µM; 320,000 compounds, 0.96% hits; AID 488896;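 active = mean replicate inhibition of at least 70% and a set share of replicates each scoring 70 or more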
CDK5 p35 inh: CDK5/p35 (human) kinase inhibition. inhibition, % at 10 µM. Q00535+Q15078. Recombinant CDK5/p35, ADP-Glo luminescence, 60 min. AID 488839. 330,000 compounds, 0.01% hits;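 active = highest replicate inhibition of at least 50% and at least 75% of replicates reaching 50%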
Target sequence (Q00535 whole entry, looked up): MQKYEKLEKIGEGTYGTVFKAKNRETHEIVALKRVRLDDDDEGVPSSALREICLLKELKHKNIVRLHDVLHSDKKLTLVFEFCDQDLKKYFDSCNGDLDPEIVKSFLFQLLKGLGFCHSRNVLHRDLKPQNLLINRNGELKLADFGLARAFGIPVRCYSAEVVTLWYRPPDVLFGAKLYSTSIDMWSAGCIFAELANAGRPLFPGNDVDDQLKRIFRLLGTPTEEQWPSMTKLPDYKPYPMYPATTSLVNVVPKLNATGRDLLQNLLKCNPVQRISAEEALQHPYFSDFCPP
Target sequence (Q15078 whole entry, looked up): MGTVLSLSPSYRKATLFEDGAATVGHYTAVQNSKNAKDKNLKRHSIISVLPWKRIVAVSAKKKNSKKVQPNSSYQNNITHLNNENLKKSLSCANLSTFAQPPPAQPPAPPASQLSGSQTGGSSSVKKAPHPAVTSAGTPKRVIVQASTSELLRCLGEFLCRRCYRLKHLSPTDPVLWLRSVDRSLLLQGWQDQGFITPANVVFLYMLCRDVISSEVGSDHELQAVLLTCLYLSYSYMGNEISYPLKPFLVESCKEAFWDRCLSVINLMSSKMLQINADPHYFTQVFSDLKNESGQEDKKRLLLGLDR
Numbers stand for hits.

What do the screens show for `CCOc1cccc(C(=O)Nc2ccc(NC(=O)c3cc4ccccc4o3)c(OC)c2)c1`?
dFosB act: inactive; SR-BI DiI-HDL act: inactive; SR-BI DiI inh: 71.7; CDK5 p35 inh: inactive

Results for CCCC(=O)N1c2ccccc2C(=C2SC(C(=O)OC)=C(C(=O)OC)S2)C(=S)C1(C)C ?
dFosB act: inactive; SR-BI DiI-HDL act: inactive; SR-BI DiI inh: 82; CDK5 p35 inh: inactive

Results for Oc1ccccc1C1=NN(c2ccccc2)C(c2ccc(F)cc2)C1 (stereo not drawn) ?
dFosB act: inactive; SR-BI DiI-HDL act: inactive; SR-BI DiI inh: 73.5; CDK5 p35 inh: inactive

What do the screens show for `COc1ccccc1-c1cc(C(=O)Nc2sc3c(c2C#N)CCC(C)C3)c2ccccc2n1` (stereo not drawn)?
dFosB act: inactive; SR-BI DiI-HDL act: inactive; SR-BI DiI inh: 86; CDK5 p35 inh: inactive

Results for CC1CC(C)CN(C(=O)c2cc(S(=O)(=O)N3CCCCC3)ccc2Cl)C1 (stereo not drawn) ?
dFosB act: inactive; SR-BI DiI-HDL act: inactive; SR-BI DiI inh: inactive; CDK5 p35 inh: inactive

How did CCCc1c(C(=O)N/N=C/c2ccccc2OCc2ccc(F)cc2)nnn1-c1nonc1N do in these assays?
dFosB act: inactive; SR-BI DiI-HDL act: inactive; SR-BI DiI inh: 85; CDK5 p35 inh: inactive

How did O=C1C=C(c2ccc(Cl)c(C(F)(F)F)c2)C[C@@H](c2ccc(Cl)cc2)C1 do in these assays?
dFosB act: inactive; SR-BI DiI-HDL act: inactive; SR-BI DiI inh: inactive; CDK5 p35 inh: inactive

What do the screens show for `COc1ccc(NC(=O)CC(C)c2ccccc2)cc1S(=O)(=O)N1CCOCC1` (stereo not drawn)?
dFosB act: inactive; SR-BI DiI-HDL act: inactive; SR-BI DiI inh: inactive; CDK5 p35 inh: inactive

How did O=C(Nc1ccc(N2CCCC2)cc1)C(c1ccccc1)c1ccccc1 do in these assays?
dFosB act: 77; SR-BI DiI-HDL act: inactive; SR-BI DiI inh: inactive; CDK5 p35 inh: inactive

How did Fc1ccc(C2=NN(c3ccccc3)C(c3ccco3)C2)cc1 (stereo not drawn) do in these assays?
dFosB act: inactive; SR-BI DiI-HDL act: inactive; SR-BI DiI inh: inactive; CDK5 p35 inh: inactive

Results for CCOc1cc(/C=C/c2ccc3cccc([N+](=O)[O-])c3n2)ccc1OCC(=O)N(C)C ?
dFosB act: inactive; SR-BI DiI-HDL act: inactive; SR-BI DiI inh: 83; CDK5 p35 inh: inactive

How did CCn1c2ccccc2c2cc(NC(=O)c3cc(OC)cc(OC)c3)ccc21 do in these assays?
dFosB act: inactive; SR-BI DiI-HDL act: inactive; SR-BI DiI inh: 77; CDK5 p35 inh: inactive

How did CC1CCCN(C(=O)CSc2nnc(-c3ccncc3)n2C)C1 (stereo not drawn) do in these assays?
dFosB act: inactive; SR-BI DiI-HDL act: inactive; SR-BI DiI inh: inactive; CDK5 p35 inh: inactive

How did COc1ccccc1OCCNC(=O)CSC(=S)N1CCCC1 do in these assays?
dFosB act: inactive; SR-BI DiI-HDL act: inactive; SR-BI DiI inh: inactive; CDK5 p35 inh: inactive

Results for Cc1cccc(NC(=O)C2CCN(S(=O)(=O)c3c(C)c(C)cc(C)c3C)CC2)n1 ?
dFosB act: inactive; SR-BI DiI-HDL act: inactive; SR-BI DiI inh: 73; CDK5 p35 inh: inactive

Results for COc1ccc(-c2cc3cc(OC)c(OC)cc3cn2)cc1 ?
dFosB act: inactive; SR-BI DiI-HDL act: inactive; SR-BI DiI inh: 79; CDK5 p35 inh: inactive

Results for CCCCc1ccc(NC(=S)NCc2cccc(OC)c2)cc1 ?
dFosB act: inactive; SR-BI DiI-HDL act: inactive; SR-BI DiI inh: inactive; CDK5 p35 inh: inactive

Results for Cc1sc2nc(CN3CCCC3)nc(N3CCN(S(=O)(=O)c4ccccc4)CC3)c2c1C ?
dFosB act: 42.0; SR-BI DiI-HDL act: inactive; SR-BI DiI inh: inactive; CDK5 p35 inh: inactive

How did Cc1nc(C(=O)Nc2ccc(Cl)cc2)sc1C1(C)CC(c2cccc([N+](=O)[O-])c2)=NO1 (stereo not drawn) do in these assays?
dFosB act: inactive; SR-BI DiI-HDL act: inactive; SR-BI DiI inh: 77; CDK5 p35 inh: inactive

How did O=C(NNC(=O)c1ccccc1O)c1ccc(Cl)c(S(=O)(=O)N2CCCCC2)c1 do in these assays?
dFosB act: inactive; SR-BI DiI-HDL act: inactive; SR-BI DiI inh: 102.9; CDK5 p35 inh: inactive

How did S=c1nc(NCCc2ccccc2Cl)c2ccccc2[nH]1 do in these assays?
dFosB act: inactive; SR-BI DiI-HDL act: inactive; SR-BI DiI inh: inactive; CDK5 p35 inh: inactive

What do the screens show for `Oc1c(N=Nc2ccccn2)ccc2ccccc12`?
dFosB act: inactive; SR-BI DiI-HDL act: inactive; SR-BI DiI inh: 134; CDK5 p35 inh: inactive

How did O=C(Cc1cccs1)N1CCN(S(=O)(=O)c2ccc(Cl)c(C(F)(F)F)c2)CC1 do in these assays?
dFosB act: inactive; SR-BI DiI-HDL act: inactive; SR-BI DiI inh: inactive; CDK5 p35 inh: inactive

Results for O=C(c1cccc(F)c1)N1CCCC(C(=O)N2CCN(c3ccccc3)CC2)C1 (stereo not drawn) ?
dFosB act: inactive; SR-BI DiI-HDL act: inactive; SR-BI DiI inh: inactive; CDK5 p35 inh: inactive

Results for Cc1nc(C(=O)NC2CC2)sc1C1(C)CC(c2ccccc2)=NO1 (stereo not drawn) ?
dFosB act: inactive; SR-BI DiI-HDL act: inactive; SR-BI DiI inh: inactive; CDK5 p35 inh: inactive

Results for COc1cc(NC(=O)NCc2ccco2)ccc1-c1ccc(NC(=O)NCc2ccco2)cc1OC ?
dFosB act: inactive; SR-BI DiI-HDL act: inactive; SR-BI DiI inh: 74; CDK5 p35 inh: inactive

Results for CCCn1c(N)c(N(CCOC)C(=O)c2ccc(N(C)S(=O)(=O)c3ccc(C)cc3)cc2)c(=O)[nH]c1=O ?
dFosB act: inactive; SR-BI DiI-HDL act: inactive; SR-BI DiI inh: inactive; CDK5 p35 inh: inactive

How did CCn1c2ccccc2c2cc(NC(=O)c3cc(OC)c(OC)c(OC)c3)ccc21 do in these assays?
dFosB act: inactive; SR-BI DiI-HDL act: inactive; SR-BI DiI inh: inactive; CDK5 p35 inh: inactive

Results for COc1ccc(OC)c(NC(=O)C(=O)N/N=C/c2ccccc2[N+](=O)[O-])c1 ?
dFosB act: inactive; SR-BI DiI-HDL act: inactive; SR-BI DiI inh: 81; CDK5 p35 inh: inactive

How did O=C(NNC(=O)c1cc2cc(Br)ccc2oc1=O)c1ccc(O)cc1O do in these assays?
dFosB act: inactive; SR-BI DiI-HDL act: inactive; SR-BI DiI inh: 83.0; CDK5 p35 inh: inactive

What do the screens show for `COc1ccc([N+](=O)[O-])cc1NC(=S)NC(NC(=O)C(c1ccccc1)c1ccccc1)C(Cl)(Cl)Cl` (stereo not drawn)?
dFosB act: inactive; SR-BI DiI-HDL act: inactive; SR-BI DiI inh: 87; CDK5 p35 inh: inactive

Results for CCOC(=O)C1=C(Nc2ccccc2)CC(C)(O)C(C(=O)OCC)C1c1ccccc1 (stereo not drawn) ?
dFosB act: inactive; SR-BI DiI-HDL act: 64; SR-BI DiI inh: inactive; CDK5 p35 inh: inactive

What do the screens show for `CCOc1ccc(C(=O)NCC(=O)N2CC=C(c3ccccc3)CC2)cc1OCC`?
dFosB act: inactive; SR-BI DiI-HDL act: inactive; SR-BI DiI inh: inconclusive; CDK5 p35 inh: inactive

What do the screens show for `COc1ccc(OC)c(Nc2nc(-c3sc(C)nc3C)cs2)c1`?
dFosB act: inactive; SR-BI DiI-HDL act: inactive; SR-BI DiI inh: inactive; CDK5 p35 inh: inactive

What do the screens show for `COc1ccc(OC)c(Nc2nc(NCCCN(C)C)nc(N)c2[N+](=O)[O-])c1`?
dFosB act: 24; SR-BI DiI-HDL act: inactive; SR-BI DiI inh: inactive; CDK5 p35 inh: inactive

How did COc1cc(NC(=O)c2cccc(C)c2)ccc1NC(=O)c1cc2ccccc2o1 do in these assays?
dFosB act: inactive; SR-BI DiI-HDL act: inactive; SR-BI DiI inh: 84.7; CDK5 p35 inh: inactive

Results for O=C(CCc1ccccc1)NNC(=O)c1ccccc1C(=O)O ?
dFosB act: inactive; SR-BI DiI-HDL act: inactive; SR-BI DiI inh: inactive; CDK5 p35 inh: inactive

What do the screens show for `O=C(N/N=C/c1cc(Br)cc(Cl)c1O)c1ccc2c(c1)OCO2`?
dFosB act: inactive; SR-BI DiI-HDL act: inactive; SR-BI DiI inh: 132; CDK5 p35 inh: inactive

How did Cc1oc2nc(SCC(=O)NC3CCCCC3)nc(N)c2c1C do in these assays?
dFosB act: inactive; SR-BI DiI-HDL act: 388.5; SR-BI DiI inh: inactive; CDK5 p35 inh: inactive
